pIC50: −log10 of the molar value. Activity calls are given as the source filed them. No cut-off for these calls is given here.
Columns and labels:
[1] = Cytotoxicity against MT2 cells; type: cell-based; settings: human
[2] = target: Human immunodeficiency virus type 1 integrase (Human immunodeficiency virus 1) (UniProt Q7ZJM1); test: (§1) Inhibition of recombinant HIV1 integrase 3'-end processing activity
In short: (§2)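 Recombinant HIV-1 integrase with a 21 bp duplex substrate, 5'-[32P]-labelled. 3'-processing read as release of the terminal dinucleotide; strand transfer read as DNA products longer than the starting substrate. Products resolved by PAGE. IC50 given as mean and standard deviation of at least three independent experiments.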

[3] = target: Human immunodeficiency virus type 1 integrase (Human immunodeficiency virus 1) (UniProt Q7ZJM1); test: (§3) Inhibition of recombinant HIV1 integrase strand transfer activity; in short: as §2
[4] = target: T1, Human immunodeficiency virus type 1 integrase (Human immunodeficiency virus 1, UniProt Q7ZJM1); test: as §3; in short: as §2
T1 sequence (Q7ZJM1 whole entry): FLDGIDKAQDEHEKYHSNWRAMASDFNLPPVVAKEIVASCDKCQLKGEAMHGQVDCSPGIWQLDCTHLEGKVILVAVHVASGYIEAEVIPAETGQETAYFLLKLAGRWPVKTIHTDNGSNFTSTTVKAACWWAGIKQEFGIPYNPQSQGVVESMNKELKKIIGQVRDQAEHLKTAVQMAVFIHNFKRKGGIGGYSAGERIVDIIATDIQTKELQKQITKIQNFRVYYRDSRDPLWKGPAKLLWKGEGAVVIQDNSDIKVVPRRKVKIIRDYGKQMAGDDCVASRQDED

[5] = target: T1, Human immunodeficiency virus type 1 integrase; test: as §1; in short: as §2
[6] = target: T1, Human immunodeficiency virus type 1 integrase; test: Inhibition of recombinant HIV1 integrase mediated-disintegration activity
In short: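 Reverse of strand transfer, run with recombinant HIV-1 integrase on a Y-oligomer substrate carrying a 5'-[32P] label. Cleavage of the 34-mer strand releases a radiolabelled 19-bp oligonucleotide, which was detected by PAGE after reactions over a range of drug concentrations. IC50 derived from the gel analysis.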

Chain of Human immunodeficiency virus type 1 integrase (Human immunodeficiency virus 1) (Q7ZJM1 as listed by the source): as the sequence (Q7ZJM1 whole entry) above

| Activity [2] | Activity [3] | pIC50 [4] | pIC50 [5] | pIC50 [6] | Structure (SMILES) | CC50 [1] [µM] |
| --- | --- | --- | --- | --- | --- | --- |
| inactive | inactive |  |  |  | CC1(C)OC(=O)C2(C(=O)O1)[C@@H](c1ccco1)CC(=O)C[C@H]2c1ccc(Br)cc1 | > 111 |
| inactive | inactive |  |  |  | COc1ccc([C@@H]2CC(=O)C[C@H](c3ccccc3OC)C23C(=O)OC(C)(C)OC3=O)cc1O | > 111 |
| inactive |  | 3.55 |  |  | CCOC(=O)C1=C(O)CCC2(C(=O)OC(C)(C)OC2=O)[C@H]1c1ccccc1OC | > 111 |
| inactive | inactive |  |  |  | COc1ccc([C@@H]2CC(=O)C[C@H](c3ccco3)C23C(=O)OC(C)(C)OC3=O)cc1O | > 111 |
|  |  | 4.44 | 3.88 |  | COc1ccc([C@@H]2CC(=O)C[C@H](c3ccco3)C23C(=O)OC(C)(C)OC3=O)cc1 | > 111 |
|  |  | 4.75 | 4.48 | 4.09 | CC1(C)OC(=O)C2(C(=O)O1)[C@@H](c1ccco1)CC(=O)C[C@H]2c1ccco1 | > 111 |
|  |  | 4.04 | 3.95 |  | COc1ccc([C@@H]2CC(=O)C[C@H](c3ccco3)C23C(=O)OC(C)(C)OC3=O)cc1OC | > 111 |
|  |  | 5.02 | 4.95 | 4.72 | CC1(C)OC(=O)C2(C(=O)O1)[C@@H](c1ccco1)CC(=O)C[C@H]2c1c[nH]c2ccccc12 | > 111 |
| inactive | inactive |  |  |  | COc1ccc([C@@H]2CC(=O)C[C@H](c3ccco3)C23C(=O)OC(C)(C)OC3=O)c(C)c1 | > 111 |
|  |  | 4.01 | 3.85 |  | COc1ccc([C@H]2CC(=O)CCC23C(=O)OC(C)(C)OC3=O)cc1 | > 111 |
|  |  | 3.88 | 3.85 |  | CC1(C)OC(=O)C2(C(=O)O1)[C@@H](c1ccco1)CC(=O)C[C@H]2c1ccccc1 | > 111 |
| inactive | inactive |  |  |  | CC1(C)OC(=O)C2(C(=O)O1)[C@@H](c1ccco1)CC(=O)C[C@H]2c1ccc(F)cc1 | > 111 |
|  |  | 4.36 | 4.17 | 3.67 | CCOC(=O)C1=C(O)CCC2(C(=O)OC(C)(C)OC2=O)[C@H]1c1ccco1 | > 111 |
|  |  | 4.35 | 4.35 |  | COc1cccc([C@@H]2CC(=O)C[C@H](c3ccco3)C23C(=O)OC(C)(C)OC3=O)c1OC | > 111 |
| inactive | inactive |  |  |  | CC1(C)OC(=O)C2(C(=O)O1)[C@@H](c1ccco1)CC(=O)C[C@H]2c1ccccc1Cl | > 111 |

From ChEMBL document CHEMBL1139079, “Synthesis and HIV-1 integrase inhibitory activity of spiroundecane(ene) derivatives” (Bioorg Med Chem Lett, 2007)
